Test results: ChEMBL document CHEMBL2311525, “Design, synthesis, and pharmacological properties of new heteroarylpyridine/heteroarylpyrimidine derivatives as CB(2) cannabinoid receptor partial agonists” (J Med Chem, 2013)

Legend:
Homo sapiens = organism: Homo sapiens; experiment: Selectivity index, ratio of Ki for human recombinant CB1 receptor to Ki for human recombinant CB2 receptor
Cannabinoid receptor 1 [1] = target: Cannabinoid receptor 1 (Homo sapiens, UniProt P21554); experiment: Displacement of [3H]CP-55,940 from human recombinant CB1 receptor expressed in CHO cell membranes after 90 mins by scintillation counting analysis
Cannabinoid receptor 1 (Homo sapiens, UniProt P21554), sequence (P21554 whole entry): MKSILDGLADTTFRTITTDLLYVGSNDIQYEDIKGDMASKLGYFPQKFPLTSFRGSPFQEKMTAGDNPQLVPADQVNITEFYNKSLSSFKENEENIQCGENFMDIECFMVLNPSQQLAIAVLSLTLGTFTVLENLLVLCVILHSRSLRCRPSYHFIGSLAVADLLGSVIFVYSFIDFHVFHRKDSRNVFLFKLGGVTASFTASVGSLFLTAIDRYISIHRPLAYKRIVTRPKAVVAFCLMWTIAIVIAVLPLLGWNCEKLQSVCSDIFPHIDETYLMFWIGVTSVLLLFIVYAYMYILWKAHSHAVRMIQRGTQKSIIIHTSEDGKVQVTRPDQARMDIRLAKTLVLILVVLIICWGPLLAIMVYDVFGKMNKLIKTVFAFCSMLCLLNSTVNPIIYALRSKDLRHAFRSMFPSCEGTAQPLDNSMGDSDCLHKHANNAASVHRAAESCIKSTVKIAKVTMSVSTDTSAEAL

Cannabinoid receptor 2 [2] = target: T1, Cannabinoid receptor 2 (Rattus norvegicus, UniProt Q9QZN9); experiment: Displacement of [3H]CP-55,940 from Sprague-Dawley rat spleen CB2 receptor by scintillation counting analysis
T1 sequence (Q9QZN9 whole entry): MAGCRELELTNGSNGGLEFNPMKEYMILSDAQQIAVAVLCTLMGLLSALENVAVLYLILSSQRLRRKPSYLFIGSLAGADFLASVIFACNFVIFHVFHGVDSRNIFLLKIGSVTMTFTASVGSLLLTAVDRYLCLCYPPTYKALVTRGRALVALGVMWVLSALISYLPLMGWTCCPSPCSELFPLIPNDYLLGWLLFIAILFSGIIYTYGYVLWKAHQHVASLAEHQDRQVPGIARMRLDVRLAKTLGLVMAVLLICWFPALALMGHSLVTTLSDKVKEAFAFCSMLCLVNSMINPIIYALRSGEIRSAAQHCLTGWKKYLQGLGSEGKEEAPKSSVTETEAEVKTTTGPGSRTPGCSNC
In short: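 Male Sprague-Dawley rat spleen membranes, prepared by spinning at 2000g and then 40000g, in 50 mM Tris-HCl with 1 mM EDTA, 3 mM MgCl2 and 0.5% fatty-acid-free BSA, pH 7.4. Filtered on GF/C.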

Cannabinoid receptor 2 [3] = target: T2, Cannabinoid receptor 2 (Homo sapiens, UniProt P34972); experiment: Agonist activity at human CB2 receptor expressed in CHO cells assessed as forskolin-stimulated [3H]cyclic-AMP accumulation by scintillation counting analysis; format: functional, cell-based
T2 sequence (P34972 whole entry): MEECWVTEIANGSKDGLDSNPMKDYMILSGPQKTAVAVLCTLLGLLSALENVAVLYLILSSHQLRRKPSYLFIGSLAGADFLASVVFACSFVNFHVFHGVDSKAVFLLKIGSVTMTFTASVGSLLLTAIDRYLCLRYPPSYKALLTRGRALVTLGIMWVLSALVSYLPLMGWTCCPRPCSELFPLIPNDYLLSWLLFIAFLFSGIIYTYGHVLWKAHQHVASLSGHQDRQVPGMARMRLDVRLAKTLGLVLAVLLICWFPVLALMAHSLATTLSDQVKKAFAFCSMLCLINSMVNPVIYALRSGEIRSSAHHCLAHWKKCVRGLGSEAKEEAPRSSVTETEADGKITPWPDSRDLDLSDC

Cannabinoid receptor 2 [4] = target: T2, Cannabinoid receptor 2; experiment: Displacement of [3H]CP-55,940 from human recombinant CB2 receptor expressed in CHO cell membranes after 60 mins by scintillation counting analysis
Cannabinoid receptor 1 [5] = target: Cannabinoid receptor 1 (Rattus norvegicus, UniProt P20272); experiment: Displacement of [3H]CP-55,940 from Sprague-Dawley rat brain CB1 receptor by scintillation counting analysis
Cannabinoid receptor 1 (Rattus norvegicus, UniProt P20272), sequence (P20272 whole entry): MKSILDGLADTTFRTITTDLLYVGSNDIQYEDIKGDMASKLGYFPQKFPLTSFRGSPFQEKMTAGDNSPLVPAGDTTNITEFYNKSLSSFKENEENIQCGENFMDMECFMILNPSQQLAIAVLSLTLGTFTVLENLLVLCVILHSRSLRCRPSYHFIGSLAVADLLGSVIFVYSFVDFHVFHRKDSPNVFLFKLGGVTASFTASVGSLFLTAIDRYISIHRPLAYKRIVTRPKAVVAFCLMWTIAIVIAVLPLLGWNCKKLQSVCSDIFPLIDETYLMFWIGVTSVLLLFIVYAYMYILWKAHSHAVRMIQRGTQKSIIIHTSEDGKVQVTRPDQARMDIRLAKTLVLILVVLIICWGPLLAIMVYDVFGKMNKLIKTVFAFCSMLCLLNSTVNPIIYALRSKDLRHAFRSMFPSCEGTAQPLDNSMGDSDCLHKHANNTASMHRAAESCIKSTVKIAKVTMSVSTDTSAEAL
In short: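 Male Sprague-Dawley rat brain membranes, prepared by spinning at 2000g and then 40000g, in 50 mM Tris-HCl with 1 mM EDTA, 3 mM MgCl2 and 0.5% fatty-acid-free BSA, pH 7.4. Incubated with 1.0 nM [3H]CP-55,940, 40 μg protein/100 μL and test compound at 1 nM–10 μM. Filtered on GF/C. Ki by Cheng–Prusoff, n = 4.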

Cannabinoid receptor 2 [6] = target: T2, Cannabinoid receptor 2; experiment: Agonist activity at human CB2 receptor expressed in CHO cells assessed as forskolin-stimulated [3H]cyclic-AMP accumulation by scintillation counting analysis relative to WIN 55,212-2; format: functional, cell-based
In short: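 CHO cells stably expressing human CB2, 1 × 10^6 cells/assay, in buffered saline (10 mM MgCl2, 5 mM glucose, 5 mM HEPES, pH 7.4, 37 °C) with 0.5 mM Ro 20-1724. Preincubated 10 min at 37 °C, then tested with 1 μM forskolin. Stopped with cold 6% TCA and ether-extracted. cAMP read by [3H]cAMP competition binding to beef adrenal binding protein with charcoal separation.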

SMILES | Ratio Ki (Homo sapiens) | Ki (Cannabinoid receptor 1 [1]) [nM] | Ki (Cannabinoid receptor 2 [2]) [nM] | EC50 (Cannabinoid receptor 2 [3]) [nM] | Ki (Cannabinoid receptor 2 [4]) [nM] | Ki (Cannabinoid receptor 1 [5]) [nM] | Emax (Cannabinoid receptor 2 [6]) [%]
CCCCCn1cc(C(=O)N[C@H]2CC[C@H](C)CC2)c(=O)c2c(C)nn(C)c21 | 401 | 4570 | 13.3 | 58 | 11.4 | 4800 | 14
CCCCCn1cc(C(=O)NC23CC4CC(CC(C4)C2)C3)c(=O)c2c(C)nn(C)c21 | 84 | 800 | 11.4 | 49 | 9.51 | 832 | 68
CCCCCCn1cc(C(=O)NC2CCCCC2)c(=O)c2c(C)nn(C)c21 | 12 | 3870 | 480 | 1200 | 325 | 3220 | 27
CCCCCn1cc(C(=O)NC2CCCCC2)c(=O)c2cnn(C)c21 | 22 | 5150 | 250 | 872 | 237 | 5650 | 48
CCCCCn1cc(C(=O)NC2CCCCCC2)c(=O)c2cnn(C)c21 | 44 | 4550 | 130 | 404 | 103 | 5200 | 56
CCCCCn1cc(C(=O)NC23CC4CC(CC(C4)C2)C3)c(=O)c2c(C)csc21 | 12.5 | 13.7 | 1.25 | 31 | 1.12 | 16.5 | -167
CCCCCn1cc(C(=O)NC23CC4CC(CC(C4)C2)C3)c(=O)c2cnn(C)c21 | 432 | 4750 | 13.3 | 41 | 11.6 | 5340 | 67
CCCCCn1cc(C(=O)N[C@H]2CC[C@@H](C)CC2)c(=O)c2c(C)nn(C)c21 | 68 | 723 | 11.8 | 52 | 10.6 | 750 | 16
CCCCCn1cc(C(=O)NC23CC4CC(CC(C4)C2)C3)c(=O)c2c(C)noc21 | 69.9 | 1470 | 26 | 83 | 21 | 1490 | 97
CCCCCn1cc(C(=O)Nc2ccccc2)c(=O)c2c(C)nn(C)c21 | 1.7 | 865 | 740 | 2160 | 524 | 1020 | 38
CCCCCn1cc(C(=O)NC(C)CCC(C)C)c(=O)c2c(C)nn(C)c21 (stereo unspecified) | 8.5 | 1800 | 262 | 827 | 212 | 2260 | 46
CCCCCn1cc(C(=O)NC2CCCCCC2)c(=O)c2c(C)nn(C)c21 | 23 | 252 | 35 | 51 | 11.2 | 1620 | 65
CCCCCn1cc(C(=O)NC23CC4CC(CC(C4)C2)C3)c(=O)c2c(CC)nn(C)c21 | 12 | 440 | 97 | 162 | 37 | 2670 | 51
CCCCCn1cc(C(=O)NC23CC4CC(CC(C4)C2)C3)c(=O)n2ncnc12 | 35.6 | 712 | 21 | 87 | 20 | 850 | 60
CCCCCn1cc(C(=O)NCC2CCCCC2)c(=O)c2c(C)nn(C)c21 | 3 | 1120 | 508 | 1560 | 372 | 1040 | 41
CCCCCn1cc(C(=O)NC2CCCCC2)c(=O)c2c(C)nn(C)c21 | 5.9 | 500 | 100 | 323 | 85 | 1420 | 52
CCCCCn1cc(C(=O)NC2CCCCC2)c(=O)c2c(C)noc21 | 17.7 | 155 | 38 | 14.3 | 8.74 | 187 | 98
CCCCCn1cc(C(=O)NC23CC4CC(CC(C4)C2)C3)c(=O)n2nc(-c3ccccc3)nc12 | 146 | 523 | 4.83 |  | 3.58 | 560 | 
CCCCCn1cc(C(=O)NC2CCCCCC2)c(=O)c2c(C)noc21 | 7.8 | 145 | 50 | 35 | 18.5 | 184 | 99
CCCCCn1cc(C(=O)NC2CCCCCC2)c(=O)c2c(C)csc21 | 7.5 | 52 | 8.23 | 65 | 6.95 | 67 | -95
CCCn1cc(C(=O)NC2CCCCC2)c(=O)c2c(C)nn(C)c21 | 1.8 | 758 | 593 |  | 412 | 832 | 
CCCCCn1cc(C(=O)NC2CCCCC2)c(=O)c2c(CC)nn(C)c21 | 2 | 957 | 516 | 2350 | 469 | 1120 | 32
CCCCCn1cc(C(=O)NC23CC4CC(CC(C4)C2)C3)c(=O)c2c(C(C)(C)C)nn(C)c21 | 10 | 3750 | 417 | 1760 | 363 | 3430 | 43
CCCCn1cc(C(=O)NC2CCCCC2)c(=O)c2c(C)nn(C)c21 | 9.1 | 1260 | 145 | 1890 | 138 | 1530 | 38
Cc1nn(C)c2c1c(=O)c(C(=O)NC1CCCCC1)cn2Cc1ccccc1 | 4.4 | 4250 | 1100 | 3820 | 956 | 4560 | 36
